According to ChEMBL document CHEMBL3272156, “(Vinylaryloxy)acetic acids. A new class of diuretic agents. 4. Various ((2-substituted and 2,2-disubstituted vinyl)aryloxy)acetic acids” (1976):

Key:
[1] = tested on: Canis familiaris; test: Diuretic activity in mongrel dog anesthetized with sodium pentobarbital assessed as urine K+ level at 10 mg/kg, iv measured after 15 to 45 mins post dose (reference value: 10 to 44 uequiv/min); assay type: functional, Canis lupus familiaris
Summary of the method: (§1)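 Dogs given compound iv as the Na salt in water; clearance procedure per ref 1. Baseline is the mean of two 15-min clearance periods before dosing. Response is the mean of two consecutive 15-min periods of maximal Na+ excretion, usually 15–45 min after dosing. Values are from single representative experiments in a series of three or four dogs.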

[2] = tested on: Canis familiaris; test: Diuretic activity in mongrel dog anesthetized with sodium pentobarbital assessed as urine volume at 10 mg/kg, iv measured after 15 to 45 mins post dose (reference value: 1 to 5 ml/min); assay type: functional, Canis lupus familiaris; summary of the method: as §1
[3] = tested on: Canis familiaris; test: Diuretic activity in mongrel dog anesthetized with sodium pentobarbital assessed as urine Cl- level at 10 mg/kg, iv measured after 15 to 45 mins post dose (reference value: 0 to 30 uequiv/min); assay type: functional, Canis lupus familiaris; summary of the method: as §1
[4] = tested on: Canis familiaris; test: Diuretic activity in mongrel dog anesthetized with sodium pentobarbital assessed as urine Na+ level at 10 mg/kg, iv measured after 15 to 45 mins post dose (reference value: 3 to 44 uequiv/min); assay type: functional, Canis lupus familiaris; summary of the method: as §1
[5] = tested on: Canis familiaris; test: Diuretic activity in mongrel dog anesthetized with sodium pentobarbital assessed as urine Na+ level at 25 mg/kg, iv measured after 15 to 45 mins post dose (reference value: 3 to 44 uequiv/min); assay type: functional, Canis lupus familiaris; summary of the method: as §1
[6] = tested on: Canis familiaris; test: Diuretic activity in mongrel dog anesthetized with sodium pentobarbital assessed as urine K+ level at 25 mg/kg, iv measured after 15 to 45 mins post dose (reference value: 10 to 44 uequiv/min); assay type: functional, Canis lupus familiaris; summary of the method: as §1
[7] = tested on: Canis familiaris; test: Diuretic activity in mongrel dog anesthetized with sodium pentobarbital assessed as urine Cl- level at 25 mg/kg, iv measured after 15 to 45 mins post dose (reference value: 0 to 30 uequiv/min); assay type: functional, Canis lupus familiaris; summary of the method: as §1
[8] = tested on: Canis familiaris; test: Diuretic activity in mongrel dog anesthetized with sodium pentobarbital assessed as urine volume at 25 mg/kg, iv measured after 15 to 45 mins post dose (reference value: 1 to 5 ml/min); assay type: functional, Canis lupus familiaris; summary of the method: as §1
[9] = tested on: Canis familiaris; test: Diuretic activity in mongrel dog […] assessed as urine Na+ level per 6 hrs at 10 mg/kg, po as gelatin capsules (reference value: 2 equiv/6 hrs); assay type: functional, Canis lupus familiaris
Summary of the method: (§2)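 Trained female mongrel dogs (8–10 kg) given 100 ml water the day before and fasted overnight. On test day they received 250 ml water orally, then 500 ml 1 h later. One hour after that, bladders were catheter-emptied and compound or placebo was given orally in gelatin capsules. Dogs were kept in metabolism cages, and spontaneous urine was pooled with catheter urine at 6 h. Volume and Na+, K+ and Cl− were measured; results are averages per dog group.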

[10] = tested on: Canis familiaris; test: Diuretic activity in mongrel dog […] assessed as urine K+ level per 6 hrs at 10 mg/kg, po as gelatin capsules (reference value: 1 equiv/6 hrs); assay type: functional, Canis lupus familiaris; summary of the method: as §2
[11] = tested on: Canis familiaris; test: Diuretic activity in mongrel dog […] assessed as urine Cl- level per 6 hrs at 10 mg/kg, po as gelatin capsules (reference value: 2 equiv/6 hrs); assay type: functional, Canis lupus familiaris; summary of the method: as §2
[12] = tested on: Canis familiaris; test: Diuretic activity in mongrel dog anesthetized with sodium pentobarbital assessed as urine volume at 5 mg/kg, iv measured after 15 to 45 mins post dose (reference value: 1 to 5 ml/min); assay type: functional, Canis lupus familiaris; summary of the method: as §1
[13] = tested on: Canis familiaris; test: Diuretic activity in mongrel dog anesthetized with sodium pentobarbital assessed as urine Cl- level at 5 mg/kg, iv measured after 15 to 45 mins post dose (reference value: 0 to 30 uequiv/min); assay type: functional, Canis lupus familiaris; summary of the method: as §1
[14] = tested on: Canis familiaris; test: Diuretic activity in mongrel dog anesthetized with sodium pentobarbital assessed as urine volume at 1 mg/kg, iv measured after 15 to 45 mins post dose (reference value: 1 to 5 ml/min); assay type: functional, Canis lupus familiaris; summary of the method: as §1
[15] = tested on: Canis familiaris; test: Diuretic activity in mongrel dog anesthetized with sodium pentobarbital assessed as urine Na+ level at 1 mg/kg, iv measured after 15 to 45 mins post dose (reference value: 3 to 44 uequiv/min); assay type: functional, Canis lupus familiaris; summary of the method: as §1
[16] = tested on: Canis familiaris; test: Diuretic activity in mongrel dog anesthetized with sodium pentobarbital assessed as urine Cl- level at 1 mg/kg, iv measured after 15 to 45 mins post dose (reference value: 0 to 30 uequiv/min); assay type: functional, Canis lupus familiaris; summary of the method: as §1
[17] = tested on: Canis familiaris; test: Diuretic activity in mongrel dog anesthetized with sodium pentobarbital assessed as urine K+ level at 5 mg/kg, iv measured after 15 to 45 mins post dose (reference value: 10 to 44 uequiv/min); assay type: functional, Canis lupus familiaris; summary of the method: as §1
[18] = tested on: Canis familiaris; test: Diuretic activity in mongrel dog anesthetized with sodium pentobarbital assessed as urine K+ level at 1 mg/kg, iv measured after 15 to 45 mins post dose (reference value: 10 to 44 uequiv/min); assay type: functional, Canis lupus familiaris; summary of the method: as §1
[19] = tested on: Canis familiaris; test: Diuretic activity in mongrel dog anesthetized with sodium pentobarbital assessed as urine Na+ level at 5 mg/kg, iv measured after 15 to 45 mins post dose (reference value: 3 to 44 uequiv/min); assay type: functional, Canis lupus familiaris; summary of the method: as §1
[20] = tested on: Canis familiaris; test: Diuretic activity in mongrel dog […] assessed as urine Cl- level per 6 hrs at 5 mg/kg, po as gelatin capsules (reference value: 2 equiv/6 hrs); assay type: functional, Canis lupus familiaris; summary of the method: as §2
[21] = tested on: Canis familiaris; test: Diuretic activity in mongrel dog […] assessed as urine Na+ level per 6 hrs at 5 mg/kg, po as gelatin capsules (reference value: 2 equiv/6 hrs); assay type: functional, Canis lupus familiaris; summary of the method: as §2
[22] = tested on: Canis familiaris; test: Diuretic activity in mongrel dog […] assessed as urine K+ level per 6 hrs at 5 mg/kg, po as gelatin capsules (reference value: 1 equiv/6 hrs); assay type: functional, Canis lupus familiaris; summary of the method: as §2
[23] = tested on: Canis familiaris; test: Diuretic activity in mongrel dog assessed as urine Cl- level per 6 hrs at 0.3 mg/kg, po as gelatin capsules (reference value: 2 equiv/6 hrs)
[24] = tested on: Canis familiaris; test: Diuretic activity in mongrel dog […] assessed as urine K+ level per 6 hrs at 0.3 mg/kg, po as gelatin capsules (reference value: 1 equiv/6 hrs); assay type: functional, Canis lupus familiaris; summary of the method: as §2
[25] = tested on: Canis familiaris; test: Diuretic activity in mongrel dog […] assessed as urine K+ level per 6 hrs at 1 mg/kg, po as gelatin capsules (reference value: 1 equiv/6 hrs); assay type: functional, Canis lupus familiaris; summary of the method: as §2
[26] = tested on: Canis familiaris; test: Diuretic activity in mongrel dog […] assessed as urine Cl- level per 6 hrs at 1 mg/kg, po as gelatin capsules (reference value: 2 equiv/6 hrs); assay type: functional, Canis lupus familiaris; summary of the method: as §2
[27] = tested on: Canis familiaris; test: Diuretic activity in mongrel dog […] assessed as urine Na+ level per 6 hrs at 1 mg/kg, po as gelatin capsules (reference value: 2 equiv/6 hrs); assay type: functional, Canis lupus familiaris; summary of the method: as §2
[28] = tested on: Canis familiaris; test: Diuretic activity in mongrel dog […] assessed as urine Na+ level per 6 hrs at 0.3 mg/kg, po as gelatin capsules (reference value: 2 equiv/6 hrs); assay type: functional, Canis lupus familiaris; summary of the method: as §2

Structure (SMILES) | Activity [1] [uEq/min] | Activity [2] [mL/min] | Activity [3] [uEq/min] | Activity [4] [uEq/min] | further results
C=Cc1ccc(OCC(=O)O)c(Cl)c1Cl | 29 | 1 | 2 | 34 | 
N#CC(C#N)=Cc1ccc(OCC(=O)O)cc1 | 10 | 2 | 45 | 64 | 
N#CC(C#N)=Cc1ccc(OCC(=O)O)cc1Cl | 34 | 2 | 14 | 14 | 
N#CC(C#N)=Cc1ccc(OCC(=O)O)c(Cl)c1Cl | 100 | 5 | 665 | 736 | 
CC(=C(C#N)C#N)c1ccc(OCC(=O)O)c(Cl)c1Cl | 38 | 2 | 125 | 123 | 
N#C/C(=C\c1ccc(OCC(=O)O)c(Cl)c1Cl)C(N)=O | 35 | 4 | 88 | 180 | 
CCOC(=O)/C(C#N)=C/c1ccc(OCC(=O)O)cc1 | 29 | 2 | 25 | 25 | Activity [5]: 79 uEq/min; Activity [6]: 43 uEq/min; Activity [7]: 16 uEq/min; Activity [8]: 1 mL/min
N#C/C(=C\c1ccc(OCC(=O)O)c(Cl)c1Cl)C(=O)O | 32 | 1 | 29 | 38 | 
N#C/C(=C\c1ccc(OCC(=O)O)c(Cl)c1Cl)S(N)(=O)=O |  |  |  |  | Activity [9]: 6 equiv; Activity [10]: 4 equiv; Activity [11]: 6 equiv
NC(=O)C(=Cc1ccc(OCC(=O)O)c(Cl)c1Cl)C(N)=O | 86 | 3 | 145 | 195 | 
CCOC(=O)C(=Cc1ccc(OCC(=O)O)cc1)C(=O)OCC |  |  |  |  | Activity [5]: 44 uEq/min; Activity [6]: 45 uEq/min; Activity [7]: 20 uEq/min; Activity [8]: 1 mL/min
CCOC(=O)C(=Cc1ccc(OCC(=O)O)c(Cl)c1Cl)C(=O)OCC |  |  |  |  | Activity [12]: 4 mL/min; Activity [13]: 261 uEq/min; Activity [14]: 2 mL/min; Activity [15]: 200 uEq/min; Activity [16]: 198 uEq/min; Activity [17]: 113 uEq/min; Activity [18]: 54 uEq/min; Activity [19]: 313 uEq/min
CS(=O)(=O)C(=Cc1ccc(OCC(=O)O)c(Cl)c1Cl)S(C)(=O)=O |  |  |  |  | Activity [5]: 31 uEq/min; Activity [6]: 48 uEq/min; Activity [7]: 34 uEq/min; Activity [8]: 3 mL/min
CC(=O)/C(=C/c1ccc(OCC(=O)O)c(Cl)c1Cl)S(=O)(=O)c1ccccc1 | 58 | 3 | 166 | 183 | 
O=C(O)COc1ccc(/C=C(/C(=O)Oc2ccccc2)S(=O)(=O)Oc2ccccc2)c(Cl)c1Cl |  |  |  |  | Activity [9]: 6 equiv; Activity [10]: 2 equiv; Activity [11]: 6 equiv
O=C(O)COc1ccc(/C=C2\C(=O)C3CCN2CC3)c(Cl)c1Cl | 70 | 4 | 115 | 172 | 
N#C/C=C/c1ccc(OCC(=O)O)c(Cl)c1Cl | 59 | 6 | 484 | 448 | Activity [20]: 17 equiv; Activity [21]: 12 equiv; Activity [22]: 4 equiv
C=C(CC)C(=O)c1ccc(OCC(=O)O)c(Cl)c1Cl [ETHACRYNIC ACID] |  |  |  |  | Activity [23]: 10 equiv; Activity [24]: 2 equiv; Activity [25]: 5 equiv; Activity [26]: 26 equiv; Activity [27]: 21 equiv; Activity [28]: 8 equiv
